Laboratory results reported in ChEMBL document CHEMBL4177581, “The compound (3-{5-[(2,5-dimethoxyphenyl)amino]-1,3,4-thiadiazolidin-2-yl}-5,8-methoxy-2H-chromen-2-one) inhibits the prion protein conversion from PrPC to PrPSc with lower IC50 in ScN2a cells” (Bioorg Med Chem, 2017).
Active and inactive are the calls of the source. The calls are words filed in the database; no cut-off is given here.

How the values were obtained:
Major prion protein [1] = biological target: T1, Major prion protein (Mesocricetus auratus, UniProt P04273); test: Binding affinity to Syrian hamster PrPC assessed as inhibition of PrPC protein conversion to PrPSc by Western blot
[2] = biological target: Major prion protein (Mesocricetus auratus) (UniProt P04273); test: Binding affinity to Syrian hamster PrPC assessed as inhibition of PrPC protein conversion to PrPSc by measuring PrPSc level relative to untreated control; parameters: concentration or dose not given beside the values
Major prion protein [3] = biological target: T1, Major prion protein; test: Binding affinity to Syrian hamster PrPC
[4] = Antiprion activity against mouse prion protein RML infected mouse ScN2a cells assessed as reduction in proteinase K-resistant PrPSc level incubated for 5 days followed by proteinase K digestion by Western blot method relative to control; assay type: cell-based; conditions: 120 h
How it was run: (§1)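 RML scrapie-infected mouse N2a (ScN2a) cells treated for 5 days at […]. Lysates were made in 0.5% NP-40/0.5% deoxycholate Tris-HCl pH 8 buffer and normalised to 1 mg/ml protein. They were digested with 20 µg/ml proteinase K for 1 h at 37 °C, stopped with PMSF, and pelleted at 100,000g. Pellets were immunoblotted with 6D11-biotin. DMSO and quinacrine controls set the normalised percent PrPSc change.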

ScN2a = test: Antiprion activity against mouse prion protein RML infected mouse ScN2a cells assessed as reduction in proteinase K-resistant PrPSc level at 10 to 100 uM incubated for 5 days followed by proteinase K digestion by Western blot method relative to control; assay type: cell-based; how it was run: as §1
[5] = biological target: Major prion protein (Mesocricetus auratus) (UniProt P04273); test: Binding affinity to C-terminal 6x-His-tagged Syrian hamster PrPC (90 to 232 residues) by 15N-HSQC NMR spectroscopy
How it was run: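 Uniformly 15N-labelled Syrian hamster PrPC residues 90–232 was titrated with ligand at a 5:1 ligand/protein molar ratio. 15N-HSQC spectra were recorded, and binding was read as chemical shift changes and signal attenuation of residues.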

Sequence of Major prion protein (Mesocricetus auratus) (P04273 whole entry, the tested form may be a part): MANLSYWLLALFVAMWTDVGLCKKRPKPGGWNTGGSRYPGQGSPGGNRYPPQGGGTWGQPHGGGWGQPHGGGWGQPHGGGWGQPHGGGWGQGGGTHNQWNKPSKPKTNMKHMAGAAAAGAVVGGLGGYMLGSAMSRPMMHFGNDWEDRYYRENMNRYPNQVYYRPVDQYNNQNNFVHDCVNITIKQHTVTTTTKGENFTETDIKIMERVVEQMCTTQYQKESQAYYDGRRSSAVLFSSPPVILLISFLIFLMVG
T1 sequence (P04273 whole entry): as the sequence (P04273 whole entry, the tested form may be a part) above

Compound: Cc1cc2cc3c(cc2nc1SCCN1CCCCC1)OCCO3
- EC50 (Major prion protein [1]): 7.32 µM
- Activity [2]: 47.4%
- Kd (Major prion protein [3]): 50.8 µM

Compound: CC1Cc2ccccc2N1C(=O)COc1ncnc2sccc12 (stereo unspecified)
- EC50 (Major prion protein [1]): 7.17 µM
- Activity [2]: 67.4%

Compound: O=C(COC(=O)c1c2c(nc3ccccc13)CCC2)NC1CCCC1
- EC50 (Major prion protein [1]): 7.2 µM
- Activity [2]: 62.9%

Compound: COc1ccc(-c2cnc(N)nc2C)cc1OC
- IC50 [4]: 35 µM
- inhibition (ScN2a): Active

Compound: O=C(CN1CCc2ccccc21)[C@H]1COc2cc3c(cc21)CCC3
- Activity [2]: 63.7%

Compound: Cc1cccc2cc(C#N)c(N3CCCN(C(=O)C4CCC4)CC3)nc12
- EC50 (Major prion protein [1]): 7.29 µM
- Activity [2]: 50.6%

Compound: O=C(CN1C(=O)COc2ccccc21)N1CCCc2ccccc21
- EC50 (Major prion protein [1]): 7.24 µM
- Activity [2]: 57.5%

Compound: COc1ccc(OC)c(-c2nc(NC(=O)c3cc(OC)c(OC)c(OC)c3)sc2C)c1
- IC50 [4]: 75 µM
- inhibition (ScN2a): Active
- Kd (Major prion protein [3]): 185 µM

Compound: Cc1cccc2cc3c(N)c(C(=O)NC4CCCC4)sc3nc12
- EC50 (Major prion protein [1]): 7.37 µM
- Activity [2]: 41.9%

Compound: O=C(N[C@@H]1CCc2ccccc2C1)C(=O)O[C@@H]1C=CCc2ccccc21
- EC50 (Major prion protein [1]): 7.27 µM
- Activity [2]: 53%

Compound: C[C@@H]1CCCCN1CC(=O)N[C@@H]1S[C@H]2CCCC[C@@H]2[C@H]1C#N
- EC50 (Major prion protein [1]): 7.23 µM
- Activity [2]: 58.8%

Compound: CC1CCCCC1NC(=O)COc1ncnc2sc3c(c12)CCC3 (stereo unspecified)
- EC50 (Major prion protein [1]): 7.16 µM
- Activity [2]: 68.8%

Compound: COc1ccc(-c2nc(N)sc2-c2ccc(OC)cc2)cc1
- IC50 [4]: > 100 µM
- inhibition (ScN2a): Active
- Kd (Major prion protein [3]): 15.5 µM

Compound: CCC(C)C(NC(=O)c1ccccc1)C(=O)N1CCc2ccccc21 (stereo unspecified)
- EC50 (Major prion protein [1]): 7.43 µM
- Activity [5]: Active
- Activity [2]: 36.8%
- Kd (Major prion protein [3]): 51.2 µM

Compound: COc1ccc(-c2nc(N)sc2C)c(OC)c1
- IC50 [4]: 35 µM
- inhibition (ScN2a): Active

Compound: O=C(CSc1ncnc2sc3c(c12)CCC3)NCC1CCCO1 (stereo unspecified)
- EC50 (Major prion protein [1]): 7.02 µM

Compound: N#Cc1c(NC(=O)c2cc3c(s2)CCCC3)sc2c1CCCC2
- EC50 (Major prion protein [1]): 7.17 µM
- Activity [2]: 66.9%

Compound: COc1ccc(-c2cnc(N)nc2-c2ccc(OC)cc2)cc1
- IC50 [4]: 35 µM
- inhibition (ScN2a): Active

Compound: COc1ccc(OC)c(Nc2nnc(-c3cc4cccc(OC)c4oc3=O)s2)c1
- IC50 [4]: 20 µM
- inhibition (ScN2a): Active
- Kd (Major prion protein [3]): 46.4 µM

Compound: CCCCNc1nc2ccccc2n1CC(=O)N1CCc2ccccc21
- EC50 (Major prion protein [1]): 7.42 µM
- Activity [2]: 37.3%

Compound: O=C(CC1CNc2ccccc21)NC1CCc2ccccc2C1 (stereo unspecified)
- EC50 (Major prion protein [1]): 7.25 µM
- Activity [2]: 55.3%
- Kd (Major prion protein [3]): 48.6 µM

Compound: O=C(CN1C(=O)c2cccc3cccc1c23)N[C@@H]1C[C@H]2CC[C@@H]1C2
- EC50 (Major prion protein [1]): 7.18 µM
- Activity [2]: 65%

Compound: CN1/C(=C/C(=O)Nc2cccs2)c2ccccc2CC1(C)C
- EC50 (Major prion protein [1]): 7.24 µM
- Activity [2]: 57.4%

Compound: O=C(CCc1nc2ccccc2c(=O)[nH]1)NC1CCCc2ccccc21 (stereo unspecified)
- EC50 (Major prion protein [1]): 7.18 µM
- Activity [2]: 65%

Compound: CCC[C@@H]1Nc2ccccc2N1CC(=O)N1CCCc2ccccc21
- EC50 (Major prion protein [1]): 7.17 µM
- Activity [2]: 67.2%

Compound: O=C(NC1CCCC1)C1CCCN1C(=O)Nc1ccccc1 (stereo unspecified)
- EC50 (Major prion protein [1]): 7.19 µM
- Activity [2]: 63.2%

Compound: O=C(CN1C(=O)N[C@@]2(CCCc3ccccc32)C1=O)N1CCCCC1
- EC50 (Major prion protein [1]): 7.17 µM
- Activity [2]: 67.1%

Compound: C=CNC(=O)NC(C)=O
- EC50 (Major prion protein [1]): 7.24 µM
- Activity [2]: 56.7%
